Measured values from ChEMBL document CHEMBL1123436, “Comparative toxicities and analgesic activities of three monomethylated analogues of acetaminophen” (J Med Chem, 1986).

Legend:
[1] = tested on: Mus musculus; experiment: Time course of Distribution of Radioactivity in Mice spleen after 3 mmol/kg dose of the Compound after 3 h; type: ADME, organism-based; settings: in vivo
How it was run: (§1)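 Groups of 12 mice given [acetyl-14C]-labelled drug ip, 3 mmol/kg (0.45 mCi/mmol), housed individually with urine/feces separation. Four killed at each of 1, 3 and 24 h by exsanguination. Tissues (~100 mg) digested in Soluene 350; blood digested and peroxide-bleached; feces freeze-dried, rehydrated, digested and bleached. Scintillation counting; nmol equiv/mg tissue or per mL blood/urine, means ± SE (N = 4).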

[2] = tested on: Mus musculus; experiment: (§2) Hepatotoxicity in Swiss-Webster Mice Caused by compound at 400 mg/kg (i.p.) dose; type: functional, organism-based; parameters: dose 400 mg/kg
How it was run: (§3)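 Male Swiss-Webster mice (20 g), groups of 10, were given a single ip dose of drug in saline with no pretreatment. Survivors were decapitated at 24 h and counted. Plasma ALT was measured, and liver sections (formalin-fixed, paraffin, H&E) were scored for necrosis severity in survivors. Values are means ± SE.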

[3] = tested on: Mus musculus; experiment: Time course of Distribution of Radioactivity in Mice kidney after 3 mmol/kg dose of the Compound after 3 h; type: ADME, organism-based; settings: in vivo; how it was run: as §1
[4] = tested on: Mus musculus; experiment: Time course of Distribution of Radioactivity in Mice blood after 3 mmol/kg dose of the Compound after 1 h; type: ADME, organism-based; settings: in vivo; how it was run: as §1
[5] = tested on: Mus musculus; experiment: Time course of Distribution of Radioactivity in Mice Urine after 3 mmol/kg dose of the Compound after 3 h; type: ADME, organism-based; settings: in vivo; how it was run: as §1
[6] = tested on: Mus musculus; experiment: Time course of Distribution of Radioactivity in Mice spleen after 3 mmol/kg dose of the Compound after 24 h; type: ADME, organism-based; settings: in vivo; how it was run: as §1
[7] = tested on: Mus musculus; experiment: Time course of Distribution of Radioactivity in Mice lungs/heart after 3 mmol/kg dose of the Compound after 3 h; type: ADME, organism-based, Lung; settings: in vivo; how it was run: as §1
[8] = tested on: Mus musculus; experiment: Urinary Metabolic (3-(methylthio)acetaminophen) profile in the mouse 24 h after dose of 3 mmol/kg of the compound; type: ADME, organism-based, Urine; settings: in vivo
[9] = tested on: Mus musculus; experiment: (§4) Hepatotoxicity in Swiss-Webster Mice Caused by compound at 750 mg/kg (i.p.) dose; type: functional; settings: route intraperitoneal; how it was run: as §3
[10] = tested on: Mus musculus; experiment: Time course of Distribution of Radioactivity in Mice Urine after 3 mmol/kg dose of the Compound after 1 h; type: ADME, organism-based; settings: in vivo; how it was run: as §1
[11] = tested on: Mus musculus; experiment: Time course of Distribution of Radioactivity in Mice feces after 3 mmol/kg dose of the Compound after 24 h; type: ADME, organism-based; settings: in vivo; how it was run: as §1
[12] = tested on: Mus musculus; experiment: Time course of Distribution of Radioactivity in Mice brain after 3 mmol/kg dose of the Compound after 24 h; type: ADME, organism-based; settings: in vivo; how it was run: as §1
[13] = tested on: Mus musculus; experiment: Time course of Distribution of Radioactivity in Mice feces after 3 mmol/kg dose of the Compound after 1 hr; type: ADME, organism-based; settings: in vivo; how it was run: as §1
[14] = tested on: Mus musculus; experiment: Time course of Distribution of Radioactivity in Mice blood after 3 mmol/kg dose of the Compound after 3 h; type: ADME, organism-based; settings: in vivo; how it was run: as §1
[15] = tested on: Mus musculus; experiment: Time course of Distribution of Radioactivity in Mice intestine after 3 mmol/kg dose of the Compound after 3 h; type: ADME, organism-based; settings: in vivo; how it was run: as §1
[16] = tested on: Mus musculus; experiment: Time course of Distribution of Radioactivity in Mice Liver after 3 mmol/kg dose of the Compound after 3 h; type: ADME, organism-based; settings: in vivo; how it was run: as §1
[17] = tested on: Mus musculus; experiment: Time course of Distribution of Radioactivity in Mice Liver after 3 mmol/kg dose of the Compound after 24 h; type: ADME, organism-based; settings: in vivo; how it was run: as §1
[18] = tested on: Mus musculus; experiment: Urinary Metabolic (3-cysteinnylacetaminophen) profile in the mouse 24 hr after dose of 3 mmol/kg of the compound; type: ADME, organism-based, Urine; settings: in vivo
[19] = tested on: Mus musculus; experiment: Time course of Distribution of Radioactivity in Mice Liver after 3 mmol/kg dose of the Compound after 1 h; type: ADME, organism-based; settings: in vivo; how it was run: as §1
[20] = tested on: Mus musculus; experiment: Time course of Distribution of Radioactivity in Mice lungs/heart after 3 mmol/kg dose of the Compound after 24 h; type: ADME, organism-based, Lung; settings: in vivo; how it was run: as §1
[21] = tested on: Mus musculus; experiment: Time course of Distribution of Radioactivity in Mice blood after 3 mmol/kg dose of the Compound after 24 h; type: ADME, organism-based; settings: in vivo; how it was run: as §1
[22] = organism: Mus musculus; experiment: Analgesic activity determined in mice using the Bradykinin-induced Writhing test; type: functional
How it was run: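 Male CD1 mice (15–20 g), test drug given orally 15 min before bradykinin ip (4 μg in 0.2 mL sterile water), then a second bradykinin injection (0.2 μg/0.1 mL) 15 min later. Writhing was scored over the next 10 min, with control groups of 10 mice. ED50 was derived by log-probit analysis from at least five doses, with 95% limits.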

[23] = tested on: Mus musculus; experiment: Urinary Metabolic (3-methoxyacetaminophen) profile in the mouse 24 hr after dose of 3 mmol/kg of the compound; type: ADME, organism-based, Urine; settings: in vivo
[24] = tested on: Mus musculus; experiment: as §2; type: functional; settings: route intraperitoneal; how it was run: as §3
[25] = tested on: Mus musculus; experiment: Time course of Distribution of Radioactivity in Mice stomach after 3 mmol/kg dose of the Compound after 3 h; type: ADME, organism-based; settings: in vivo; how it was run: as §1
[26] = tested on: Mus musculus; experiment: Time course of Distribution of Radioactivity in Mice intestine after 3 mmol/kg dose of the Compound after 1 h; type: ADME, organism-based; settings: in vivo; how it was run: as §1
[27] = tested on: Mus musculus; experiment: Time course of Distribution of Radioactivity in Mice stomach after 3 mmol/kg dose of the Compound after 24 h; type: ADME, organism-based; settings: in vivo; how it was run: as §1
[28] = tested on: Mus musculus; experiment: Time course of Distribution of Radioactivity in Mice brain after 3 mmol/kg dose of the Compound after 3 h; type: ADME, organism-based; settings: in vivo; how it was run: as §1
[29] = tested on: Mus musculus; experiment: Urinary Metabolic (3-hydroxyacetaminophen) profile in the mouse 24 h after dose of 3 mmol/kg of the compound; type: ADME, organism-based, Urine; settings: in vivo
[30] = tested on: Mus musculus; experiment: as §4; type: functional, organism-based; parameters: dose 750 mg/kg; how it was run: as §3
[31] = tested on: Mus musculus; experiment: Time course of Distribution of Radioactivity in Mice spleen after 3 mmol/kg dose of the Compound after 1 h; type: ADME, organism-based; settings: in vivo; how it was run: as §1
[32] = tested on: Mus musculus; experiment: Time course of Distribution of Radioactivity in Mice Urine after 3 mmol/kg dose of the Compound after 24 h; type: ADME, organism-based; settings: in vivo; how it was run: as §1
[33] = tested on: Mus musculus; experiment: Time course of Distribution of Radioactivity in Mice kidney after 3 mmol/kg dose of the Compound after 1 h; type: ADME, organism-based; settings: in vivo; how it was run: as §1
[34] = tested on: Mus musculus; experiment: Urinary Metabolic (acetaminophen-3-mecapturate) profile in the mouse 24 hr after dose of 3 mmol/kg of the compound; type: ADME, organism-based, Urine; settings: in vivo
[35] = tested on: Mus musculus; experiment: Hepatotoxicity in Swiss-Webster Mice Caused by compound at 400 mg/kg (i.p.) dose; 8/10; type: functional; settings: route intraperitoneal; how it was run: as §3
[36] = tested on: Mus musculus; experiment: Urinary Metabolic (Acetaminophen) profile in the mouse 24 h after dose of 3 mmol/kg of the compound; type: ADME, organism-based, Urine; settings: in vivo
[37] = tested on: Mus musculus; experiment: Time course of Distribution of Radioactivity in Mice stomach after 3 mmol/kg dose of the Compound after 1 h; type: ADME, organism-based; settings: in vivo; how it was run: as §1
[38] = tested on: Mus musculus; experiment: Hepatotoxicity in Swiss-Webster Mice Caused by compound at 750 mg/kg (i.p.) dose; 4/10; type: functional; settings: route intraperitoneal; how it was run: as §3
[39] = tested on: Mus musculus; experiment: Time course of Distribution of Radioactivity in Mice brain after 3 mmol/kg dose of the Compound after 1 h; type: ADME, organism-based; settings: in vivo; how it was run: as §1
[40] = tested on: Mus musculus; experiment: Time course of Distribution of Radioactivity in Mice feces after 3 mmol/kg dose of the Compound after 3 h; type: ADME, organism-based; settings: in vivo; how it was run: as §1
[41] = tested on: Mus musculus; experiment: Time course of Distribution of Radioactivity in Mice intestine after 3 mmol/kg dose of the Compound after 24 h; type: ADME, organism-based; settings: in vivo; how it was run: as §1
[42] = tested on: Mus musculus; experiment: Time course of Distribution of Radioactivity in Mice lungs/heart after 3 mmol/kg dose of the Compound after 1 h; type: ADME, organism-based, Lung; settings: in vivo; how it was run: as §1
[43] = tested on: Mus musculus; experiment: Time course of Distribution of Radioactivity in Mice kidney after 3 mmol/kg dose of the Compound after 24 h; type: ADME, organism-based; settings: in vivo; how it was run: as §1

CC(=O)Nc1ccc(O)cc1 [ACETAMINOPHEN]
Radioactivity [1]: 0.29 nM equiv (mg of tissue)-1
Plasma ALT at 24 h [2]: 1550 mU ml-1
Radioactivity [3]: 1.19 nM equiv (mg of tissue)-1
Radioactivity [4]: 1605 nM equiv (ml of blood)-1
Radioactivity [5]: 3880 nM equiv (ml of urine)-1
Radioactivity [6]: 0.04 nM equiv (mg of tissue)-1
Radioactivity [7]: 0.2 nM equiv (mg of tissue)-1
Administered dose [8]: 2.3%
Hepatic necrosis in survivors [9]: 3.25
Radioactivity [10]: 12.4 nM equiv (ml of urine)-1
Radioactivity [11]: 15.3 nM equiv mg-1
Radioactivity [12]: 0.05 nM equiv (mg of tissue)-1
Radioactivity [13]: 0.09 nM equiv mg-1
Radioactivity [14]: 544 nM equiv (ml of blood)-1
Radioactivity [15]: 1.08 nM equiv (mg of tissue)-1
Radioactivity [16]: 0.73 nM equiv (mg of tissue)-1
Radioactivity [17]: 0.58 nM equiv (mg of tissue)-1
Administered dose [18]: 18.5%
Radioactivity [19]: 2.89 nM equiv (mg of tissue)-1
Radioactivity [20]: 0.11 nM equiv (mg of tissue)-1
Radioactivity [21]: 19.2 nM equiv (ml of blood)-1
ED50 [22]: 84.3 mg/kg
Administered dose [23]: 1.1%
Hepatic necrosis in survivors [24]: 1.13
Radioactivity [25]: 0.71 nM equiv (mg of tissue)-1
Radioactivity [26]: 2.19 nM equiv (mg of tissue)-1
Radioactivity [27]: 0.15 nM equiv (mg of tissue)-1
Radioactivity [28]: 0.24 nM equiv (mg of tissue)-1
Administered dose [29]: 0.4%
Plasma ALT at 24 h [30]: 4030 mU ml-1
Radioactivity [31]: 1.55 nM equiv (mg of tissue)-1
Radioactivity [32]: 6005 nM equiv (ml of urine)-1
Radioactivity [33]: 2.45 nM equiv (mg of tissue)-1
Administered dose [34]: 2%
Survivors at 24 h [35]: 8
Administered dose [36]: 68.8%
Radioactivity [37]: 1.13 nM equiv (mg of tissue)-1
Survivors at 24 h [38]: 4
Radioactivity [39]: 1.22 nM equiv (mg of tissue)-1
Radioactivity [40]: 1.52 nM equiv mg-1
Radioactivity [41]: 0.92 nM equiv (mg of tissue)-1
Radioactivity [42]: 1.13 nM equiv (mg of tissue)-1
Radioactivity [43]: 0.21 nM equiv (mg of tissue)-1
